JNK3 blocker = JNK3 kinase activity inhibitors, primary screen, biochemical, human, purified enzyme | Mitogen-activated protein kinase 10 (Homo sapiens), P53779 | AID 746, 2007 | actives 0.61% (n = 60,000) | inhibition, % at 8 µM | HTS; in the data active = inhibition above about 17%;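 also: 0% = DMSO and 100% = reference inhibitor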
Target sequence (P53779 whole entry, looked up): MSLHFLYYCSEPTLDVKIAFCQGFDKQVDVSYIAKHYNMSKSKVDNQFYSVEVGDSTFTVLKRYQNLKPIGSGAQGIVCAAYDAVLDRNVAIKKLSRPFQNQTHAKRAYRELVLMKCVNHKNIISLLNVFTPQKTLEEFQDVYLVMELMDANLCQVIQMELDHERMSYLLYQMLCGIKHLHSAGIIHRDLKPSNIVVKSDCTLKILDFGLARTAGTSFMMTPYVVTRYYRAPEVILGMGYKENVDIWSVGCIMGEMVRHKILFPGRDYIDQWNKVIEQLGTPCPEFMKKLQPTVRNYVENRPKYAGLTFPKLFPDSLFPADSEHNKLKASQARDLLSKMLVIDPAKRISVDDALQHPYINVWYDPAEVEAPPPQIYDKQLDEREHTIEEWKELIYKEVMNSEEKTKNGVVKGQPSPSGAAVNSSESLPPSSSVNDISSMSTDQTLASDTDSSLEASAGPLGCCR
AP ELISA ortho = alternative complement pathway inhibitors, primary screen, biochemical, ELISA, human serum, orthogonally pooled compounds; inhibition, % at 5 µM; actives 0.08% (n = 62,000); LPS-coated ELISA, C3 deposition; tested in compound mixtures;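 active = inhibition above 30% in each of the two pooled mixtures holding the compound, so the lower value exceeds 30%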;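 also: 0% = serum in Mg-EGTA without compound and 100% = EDTA serum blank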
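Assay system: human serum alternative complement pathway, C3 deposition on LPS-coated wells; Dosing: 5 µM per compound in ten-compound mixtures; Detection: Anti-C3 ELISA, OD 450 nm; Buffer or medium: Mg2+-EGTA GVB++ buffer containing human serum at 1:15 dilution; Timing: 1 h at 37 °C; Replication: two different pools per compound.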
HER2 expr 66K = inhibitors of Her2 protein expression, primary screen, SKBR-3 cells, AlphaScreen, 66K library | Receptor tyrosine-protein kinase erbB-2 (Homo sapiens), P04626 | SKBR-3 HER2 protein level, 18-24 h; stronger effect = lower value | HER2 level % of control, % at 10 µM | actives 0.69% (n = 65,000);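 active = HER2 level under 5% of the carrier-only control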;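 also: 100% = DMSO carrier and 0% = 500 nM PU-H71 HSP90 inhibitor; lower value means stronger loss of Her2 protein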
MT1-MMP txn act = MT1-MMP promoter reporter activation – cell-based, luciferase luminescence, primary screen; HT1080 MT1-MMP promoter luciferase reporter, overnight; stronger effect = higher value; activation factor at 10 µM; actives 0.16% (n = 86,000); AID 750, 2007;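 active = activation factor of at least 2 for MT1-MMP transcription at 10 µM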
HEK293 NFkB inh = inhibitors of PMA/ionomycin-induced NF-kB reporter, primary screen, antigen receptor NF-kB inhibitor project, cell-based, HEK-293 luciferase reporter, luminescence | HEK-293 NF-kB luciferase reporter | inhibition, % at 3 µM | AID 465, 2006 | actives 0.21% (n = 62,000);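 active = inhibition above the mean of all tested compounds plus 3 SD, cut at about 40% in these data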;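 also: 0% = stimulated DMSO wells and 100% = 10 µM reference inhibitor 5653914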
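Reagent: PMA plus ionomycin mix as NF-kB-activating stimulus. Assay system: NF-kB luciferase reporter HEK-293 cells. Technique: luminescence from luciferase substrate reagent. Incubation: 1 h compound pre-incubation, 16 h PMA/ionomycin at 37 °C. Benchmarks: DMSO only as uninhibited control, 10 µM reference inhibitor as full inhibition. Repeats: tested once.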
* hit, by the source's call; . = not tested or not shown. Sampled rows, rich in hits. Any-hit rate of the full collection: about 1.1%.

SMILES | JNK3 blocker | AP ELISA ortho | HER2 expr 66K | MT1-MMP txn act | HEK293 NFkB inh
COc1ccccc1-c1ccc(NC2CCCC2)nn1 | . | . | . | 2.1* | .
Oc1[nH]c2ccccc2c1C=Nc1ccc2c(c1)OCCO2 | 35* | 6 | 97 | 1.4 | -77
O=C(CCSc1ccccc1)Nc1nccs1 | . | . | . | 1.1 | .
O=C(O)c1n[nH]c2ccccc12 | . | -10 | 117 | 1.2 | 10
COC(=O)C1=C(C)N(CCCC(=O)O)C(=O)NC1c1ccc(OC)cc1 (configuration not stated) | . | . | . | 1.1 | .
Cc1ccccc1NC(=O)CC(O)(C(F)(F)F)C(F)(F)F | . | . | . | 1 | .
CCN(CC)C(=O)c1csc(Nc2ccc(C)cc2)n1 | -1 | 7 | -20* | 1.3 | 5
CCn1c(SCC(=O)N2CCOCC2)nc2sc3c(c2c1=O)CCCC3 | -9 | . | 78 | 1 | .
COc1ccc(-c2cnc(N)nc2-c2ccc(OC)cc2O)cc1 | 31* | -1 | 103 | 1.2 | 16
Cn1c(=O)c2c(SCc3cccc(C(F)(F)F)c3)nc(-c3ccco3)nc2n(C)c1=O | 2 | 15 | -4.9* | 1 | 9
Cc1[nH]c2ccccc2c1C(=O)COC(=O)C1CCC(=O)N1 (configuration not stated) | -7 | 23 | -21* | 1.2 | 14
Clc1ccc(-n2nnnc2Sc2ncnc3sccc23)cc1 | 1 | -8 | -11* | 1 | -1
Cc1ccc(C)c(-n2nnnc2Sc2nnnn2-c2ccccc2)c1 | -2 | 13 | -11* | 0.6 | 16
CC1(C)CC(=O)C2=C(C1)OC(=O)C2(NC(=O)c1cccs1)C(F)(F)F (configuration not stated) | -1 | 6 | -12* | 1.2 | 8
O=c1cccc(-c2ccccc2)[nH]1 | -3 | -3 | -26* | 1.2 | 8
CN1CCN(c2ccccc2NC(=O)c2cc3ccccc3o2)CC1 | . | . | . | 1.3 | .
c1ccc2nc3c(nc2c1)c1ccccc1n3CCN1CCOCC1 | 18* | -5 | 127 | 1.2 | -31
CC(C)(C)C(=O)/C=C(\N)c1ccncc1 | -4 | 40* | 56 | 1.1 | 14
Cc1nn(-c2ccccc2)c2sc(C(=O)N3CCc4ccccc4C3)cc12 | 1 | 5 | 105 | 1 | 14
Cc1nnc(SC(C)C(=O)Nc2ccc3c(c2)OCCO3)s1 (configuration not stated) | 2 | 17 | 161 | 1.2 | 6
CCOc1ccc(-c2nnc(N(CC)C(=O)C3CCC3)s2)cc1 | . | 17 | 74 | 1.6 | 4
CS(=O)(=O)c1ncc(Cl)c(C(=O)Nc2ccc(N3CCOCC3)cc2)n1 | 3 | 20 | -1.6* | 1 | 5
COCC(N)(c1ccccc1)c1nc2ccccc2n1C (configuration not stated) | -7 | -14 | 79 | 0.9 | 0
COc1ccc(OC)c(-n2nnnc2SCC(=O)Nc2nc(C)c(C)s2)c1 | 3 | 2 | 86 | 1 | 3
COc1cc(C2=NOC(C(=O)Nc3ccc(C(C)=O)cc3)C2)cc(OC)c1OC (configuration not stated) | 0 | 12 | 167 | 1.2 | 2
SMILES | JNK3 blocker | AP ELISA ortho | HER2 expr 66K | MT1-MMP txn act | HEK293 NFkB inh
Cn1c(Cl)cnc1C1CC(=O)c2cc(Cl)ccc2O1 (configuration not stated) | 1 | 7 | -15* | 0.6 | .
COCCNC(=O)CSc1nc2nc(C)cc(C)n2n1 | . | -7 | 104 | 1.2 | 6
Cc1cccc(/N=C/c2c(O)[nH]c3ccccc23)n1 | 30* | -6 | 81 | 1.7 | -16
O=C(Nc1ccc(N2CCOCC2)cc1)c1ccncc1 | . | . | . | 1.7 | .
CC(C)(C)c1csc(NC(=O)c2cccs2)n1 | 5 | -18 | 92 | 1.8 | -11
CCC(=O)Nc1nc2cc(OC)ccc2s1 | 4 | 18 | 95 | 1.6 | -22
CCOc1ccc(OCCSc2nc3ccccc3[nH]2)cc1 | . | . | . | 1.2 | .
CNC(=O)CCSc1ccc(C)cc1 | . | . | . | 1.2 | .
COCCOC(=O)c1c(C)nc(SCC(=O)Nc2cccc3ccccc23)c(C#N)c1-c1ccco1 | . | . | . | 1.1 | .
Nn1c(-c2ccccc2Cl)nnc1-c1ccccc1Cl | . | . | . | 2* | .
CCOC(=O)c1ccc(NCc2ccc3c(c2)OCO3)cc1 | 1 | -3 | 97 | 1.1 | 6
Cc1ccc(C(c2sc3nc(C)nn3c2O)N2CCN(c3ccccc3F)CC2)cc1 (configuration not stated) | -6 | 4 | -18* | 1.2 | 12
CC1(C)Cc2c(sc(NC(=O)c3ccc(Br)o3)c2C#N)CO1 | 6 | . | 125 | 2.3* | .
Cc1ccc(-n2c(C)cc(C(=O)OCC(=O)N(CC(C)C)C3CCS(=O)(=O)C3)c2C)cc1 (configuration not stated) | 1 | 11 | 107 | 1.4 | 23
COc1cc(NC(=O)C2CC(c3cccc(OC)c3OC)=NO2)cc(OC)c1OC (configuration not stated) | 69* | -8 | 102 | 1.2 | 13
Cc1cc(NC(=O)CSC2=Nc3ccccc3C3=NC(Cc4ccccc4)C(=O)N23)n[nH]1 (configuration not stated) | 36* | 20 | 121 | 1.1 | 9
Cc1nc(SCC(N)=O)[nH]c(=O)c1CCC(C)C | . | . | . | 1 | .
O=C(Nc1ccc(N2CCOCC2)cc1)c1ccc(Cl)nc1 | . | . | . | 1.3 | .
O=C(NCC(=O)N(CCc1ccccc1)C(C(=O)NC1CCCCC1)c1ccncc1)c1ccco1 (configuration not stated) | -2 | 14 | 113 | 1.1 | 9
CN=CC1=C(O)c2ccccc2C1=O | 5 | 6 | 85 | 1.2 | -4
COc1cccc(-n2c(SCC(=O)O)nnc2-c2cccnc2)c1 | -4 | 16 | -18* | 1 | 14
O=S1(=O)C=C(Sc2nc3ccccc3s2)c2ccccc21 | 6 | 10 | -18* | 1.2 | 46*
CCCN1C2=C(C(=O)CC(C)(C)C2)C(c2ccc(F)cc2)C2=C1c1ccccc1C2=O (configuration not stated) | . | . | . | 1 | .
Cc1cccc(NC(=O)c2ccc(S(=O)(=O)N(C)C)cc2)c1 | 7 | 5 | 56 | 1.2 | 0
O=C(CC1C(=O)N(c2ccc(F)cc2)C(=O)N1Cc1ccccn1)Nc1ccccc1 (configuration not stated) | . | . | . | 0.9 | .
COc1ccccc1-c1nc(-c2ccccn2)no1 | 5 | 9 | 108 | . | 7
c1ccc(CNc2ncnc3c2cnn3-c2ccccc2)cc1 | 21* | 7 | 81 | 1.2 | 16
COc1ccc(C2CC(c3cccs3)=Nc3ccccc3S2)cc1 (configuration not stated) | . | . | . | 2.1* | .
COc1ccccc1-c1cc(C(F)(F)F)nc(N2CCCC2)n1 | . | -4 | 124 | 1.2 | 14
Cc1cc(NC(=O)COC(=O)c2n[nH]c3ccccc23)no1 | 23* | 15 | 97 | 1.3 | 9

Screening results: PubChem, several laboratories
